The structures appear in SMILES notation. pIC50: −log10 of the molar value.

For one assay, the target named is T1, Thyroid hormone receptor alpha (Homo sapiens, UniProt P10827).
T1 sequence (P10827 whole entry): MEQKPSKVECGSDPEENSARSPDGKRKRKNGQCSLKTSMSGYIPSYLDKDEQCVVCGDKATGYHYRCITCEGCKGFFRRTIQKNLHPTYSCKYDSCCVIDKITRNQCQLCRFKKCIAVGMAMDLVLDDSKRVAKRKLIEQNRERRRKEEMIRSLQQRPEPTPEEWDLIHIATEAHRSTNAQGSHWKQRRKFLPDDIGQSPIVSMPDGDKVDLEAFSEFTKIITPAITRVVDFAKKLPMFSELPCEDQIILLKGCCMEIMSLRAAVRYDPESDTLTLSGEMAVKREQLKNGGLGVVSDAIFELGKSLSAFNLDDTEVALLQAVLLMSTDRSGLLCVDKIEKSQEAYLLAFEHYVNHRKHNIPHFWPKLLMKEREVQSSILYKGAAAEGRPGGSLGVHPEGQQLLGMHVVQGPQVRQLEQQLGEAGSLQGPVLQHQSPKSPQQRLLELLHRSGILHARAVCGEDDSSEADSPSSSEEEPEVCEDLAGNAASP
The assay can be described thus: Inhibitory activity expressed as concentration required to inhibit the binding of [125I]T3 to human thyroid hormone-alpha; NA =Inactive. In short, it runs like this: (§1)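 hTHR from nuclear extracts of baculovirus-infected sf-9 cells, 20 pM final, with [125I]T3 at 200 pM final. Compounds serially diluted in DMSO. Buffer: 400 mM KCl, K phosphate, 1 mM MgCl2, 0.5 mM EDTA, 8.7% glycerol, 6 mM monothioglycerol, 0.5% reticulocyte lysate; 18–20 h, 4 °C. Bound and free separated on Sephadex G-25, gamma-counted. IC50 from competition curve, second of two titrations.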
As to `N=C(c1ccc(Cl)cc1)N(N)S(=O)(=O)c1cc(Cl)c(Oc2ccc([N+](=O)[O-])cc2Cl)c(Cl)c1`, the IC50 result is “Not Active”. Still for that read-out and setting: the value for `N=C(c1cccnc1)N(N)S(=O)(=O)c1cc(Cl)c(Oc2ccc([N+](=O)[O-])cc2Cl)c(Cl)c1` was “Not Active”; that for `N=C(c1ccc(Cl)cc1)N(N)S(=O)(=O)c1cc(Cl)c(Oc2ccc([N+](=O)[O-])cc2)c(Cl)c1` was “Not Active”; that for `Cn1c(Cc2nn(C)c(=O)c3ccccc23)ccc1SCc1ccc(Cl)cc1Cl` was “Not Active”.

The target in the next assay is T1, Thyroid hormone receptor alpha. The assay can be described thus: Inhibitory activity expressed as concentration required to inhibit the binding of [125I]T3 to human thyroid hormone-alpha. In short, it runs like this:
as §1
As a reminder, the pIC50 is the negative decadic logarithm of the IC50, by convention in mol/L. Low readings indicate a high IC50, high ones a low IC50. `O=C(Nc1ccc(Cc2ccc(NC(=O)c3cccc([N+](=O)[O-])c3)cc2)cc1)c1cccc([N+](=O)[O-])c1` had a pIC50 of 4.74. Still for that read-out and setting: the value for `[NH-]C(c1cc(Cl)cc(Cl)c1)=[N+](N)S(=O)(=O)c1cc(Cl)c(Oc2ccc([N+](=O)[O-])cc2Cl)c(Cl)c1` was 6.03; that for `N=C(c1ccccn1)N(N)S(=O)(=O)c1cc(Cl)c(Oc2ccc([N+](=O)[O-])cc2Cl)c(Cl)c1` was 4.41; that for `Cn1c(Cc2nn(C)c(=O)c3ccccc23)ccc1SCC(=O)c1ccc(Cl)cc1Cl` was 4.16. Same read-out and setting: the value for `N=C(CCl)N(N)S(=O)(=O)c1cc(Cl)c(Oc2ccc([N+](=O)[O-])cc2Cl)c(Cl)c1` was 5.74.

For the origin of these results see ChEMBL document CHEMBL1131011, “Pharmacophores incorporating numerous excluded volumes defined by X-ray crystallographic structure in three-dimensional database searching: application to the thyroid hormone receptor” (J Med Chem, 1998).
